# Fewer inactive variants are shown than the library holds.
# B1: tRNA (parent)
# chain: GUUCCGUUGGCGUAAUGGUAACGCGUCUCCCUCCUAAGGAGAAGACUGCGGGUUCGAGUCCCGUACGGAACG
# Variants of: B1
# Assay: yeast fitness relative to wild type (ratio to wild type); higher = fitter; tRNA-Arg(CCU), competitive growth, 37 C, YPD
# Outline: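 Changes in genotype frequencies gave Darwinian fitness relative to wild type. Frequencies were read by 100-nucleotide paired-end sequencing of gene amplicons before and after pooled Saccharomyces cerevisiae strains, carrying tRNA-Arg(CCU) gene variants at the native locus, were competed in YPD at 37°C for 24 hours in six replicates. A genotype was kept only with ≥ 100 starting reads, and estimates < 0.5 were set to 0.5.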
row,Variant,yeast fitness
1,GUUCGGUCGGCGUAAUGGUAACGCGUCUCCCUCCUAAGGAGAAGACUGCGGGUUGGAGUCCCGUACGGAACG [C5G U8C C55G],≤ 0.5
2,GUUCGGUUGGCGUAAUGGUAACGCGUCUCCCUCCUAAGGAGAAGACUGCGGGUUCAAGUCCGGUACGGAACG [C5G G56A C62G],0.543
3,GUUCGGCAGGCGUAAUGGUAACGCGUCUCCCUCCUAAGGAGAAGACUGCGGGUUCGAGUCCCGUACGGAACG [C5G U7C U8A],0.56
4,GUUCGGUCGGCGUAGUGCUAACGCGUCUCCCUCCUAAGGAGAAGACUGCGGGUUCGAGUCCCGUACGGAACG [C5G U8C A15G G18C],≤ 0.5
5,GUUCGGUUGGCGAAAUGGUAACGCGUCUCCCUCCUAAGGAGAAGACUGCGGGUUCGAGUCCCGUACGGAACG [C5G U13A],0.906
6,GUUCGGUUGGCGUAAUGGUAACGCGUCUCCCUCCUAAGGAGAAGACUGCGGGUUCGAAUCCCGUACCGAACG [C5G G58A G67C],0.687
7,GUUCGGCUGGGGUAAUGGUAACGCGUCUCCCUCCUAAGGAGAGGACUGCGGGUUCGAGUCCCGUUCGGAACG [C5G U7C C11G A43G A65U],≤ 0.5
8,GUUCGGUUGGCGUAAUGGUAACGCGUCUCCCUCCUAAGGAGAAGACUGCGGGUUCCAGUCCCGUACGGAACG [C5G G56C],0.662
9,GUUCGGGUGGCGUAAUGGUAACGCGUCUCCCUCCUAAGGAGAAGACUGCGGGUUCGAGUCUCGUACGGAACG [C5G U7G C61U],0.649
10,GUUCGGCUGGCGUUAUGGUAACGUGUCUCCCUCCUAAGGAGAAGAGUGCGGGUUCGAGUCCUGUAUGGAACG [C5G U7C A14U C24U C46G C62U C66U],≤ 0.5
11,GUUCGGGUGGCGUAAUGGUAACGCGUCUCCCUCCUUAGGAAAAGACUGGGGGUUCGAGUCCCGUACGGAACG [C5G U7G A36U G41A C49G],≤ 0.5
12,GUUCGGUCGGCGUAAUGGUAACGCGUCUCCCUCCUAAGGAGAAGACUCCGGGUUCGAGUCCCGUACGGAACG [C5G U8C G48C],≤ 0.5
13,GUUCGGUUGGCGUAAUGGUAACGCGUCUCCCUCCUAAGGAGAAGACUGCGGAUUCGAGUCCCGUACGGAACG [C5G G52A],0.806
14,GUUCGGUCGGCGUAAUGGUAACGCGUCUCCCUCCUAAGGAGAAGACUGCGGGUUCGAGUACCAUACGGAACG [C5G U8C C60A G63A],≤ 0.5
15,GUUCGGCUGGCGUAAUGGUAACGCGUCUCCCUCCUAAGGAGAAGUCUGCGGGUUGGAGUCCCGUACGGAACG [C5G U7C A45U C55G],≤ 0.5
16,GUUCGGUCGGCGUAAUGGUACCGCGUCUCCCUUCUAAGGAGAAGACUGCGGGUUCGAGGCCCGUACGGAACG [C5G U8C A21C C33U U59G],≤ 0.5
17,GUUCGGUUGGCGUAAUGGUAACGCGUCUCCCUCCUAAGGAGAAGACUGCGGGUUCAAGGCCCGUACGGAACG [C5G G56A U59G],≤ 0.5
18,GUUCGGUCGGCGUAAUGGUAACGCGUGUCCCUGCAAAGGAGAAGACUGUGGGUUCGAGUCCCGUACGGAACG [C5G U8C C27G C33G U35A C49U],≤ 0.5
19,GUUCGGGUGGCGUAAUGGUAACGCGUCUCCCUCCUAAAGCGAAGACUGCGGGUUCAAGUUGCGUACGGAACG [C5G U7G G38A A40C G56A C60U C61G],≤ 0.5

row,Variant,yeast fitness
1,GUUCGGCUGGCGUAAUGGUAACGCGUCUCCCUCCUAAGGAGAAGACUGCGGGUUCGAGUCCCGUACGGAACG [C5G U7C],0.787
2,GUUCGGAUGGCGUAAUGGUAAUGCGUCUCACUCCUAAGGAGAAGACUGGGGGUUUGAGUCCCGUACGGAACG [C5G U7A C22U C30A C49G C55U],0.552
3,GUUCGGUCGGCGUAAUGGUAACGCGUCUCCCUCCUGAGGCGAAGACUGCGGGUUCGAGUCCCGUACGGAACG [C5G U8C A36G A40C],0.55
4,GUUCGGUCGGCGUAAUGGUAACGCGUCUCCCUCCUCAGGAGAUGACUGCGGGUUCGAGUCCCGUACGGAACG [C5G U8C A36C A43U],≤ 0.5
5,GUUCGGUAGGCGUAAUGGUAACGCGUCUACCUCCCAAGGAGAAGACUGCGGGUUCGAGUCCCGUACGGAACG [C5G U8A C29A U35C],≤ 0.5
6,GUUCGGCUGGCGUAAUGGUAACGCGUCUCUCUCCUAAGGAGAAGACUGCCGGUUCGAGUCCCGUACGGAACG [C5G U7C C30U G50C],≤ 0.5
7,GUUCGGUGGGCGUGAUGGUAACGCGUCUCCCUCCUAAGGAGACGACUACGGGUUCGAGUCCCGUACGGAACG [C5G U8G A14G A43C G48A],0.544
8,GUUCGGUUGGCGUAAUGGUAACGCGUCUCCCUCCUAAGGAGAAGACUGCGGAUUCCAGUCCCGUACGGAACG [C5G G52A G56C],≤ 0.5
9,GUUCGGUUGGCGUAAUGGUAACGCGUCUCCCUCCUAAGGAGAAGACUGCGGGUUCCAGUCCCGUCCGGAACG [C5G G56C A65C],0.549
10,GUUCGGUUGGCGUAAUGGUAACGCGUCUCCCUCCUAAGGAGAAGACUGCGGGUUCCAGUCCCGUUCGGAACG [C5G G56C A65U],≤ 0.5
11,GUUCGGAUGGCGUAAUGGUAACGCGUAUACCUCCUAAGGAGAAGACUGCGGGUUCGAGUCCCGUACGGAACG [C5G U7A C27A C29A],≤ 0.5
12,GUUCGGUCGGCGUAAUGGUAACGCGUCUCCCUCCUAAGGAGAAGACUGCGGGUUCAAGUCCCGUACGGAACG [C5G U8C G56A],0.723
13,GUUCGGUAGGCGUAAUGGUAACGCGUCCCCCUCCUAAGGAGAAGACUGCGAGUUCGAGUCCCGUACGGCACG [C5G U8A U28C G51A A69C],≤ 0.5
14,GUUCGGUAGGCGUAAUGGUAACGCGUCUCCCUCCUAAGAAGAAGACUGCGGGUUUGAGUCCCGUACGGACCG [C5G U8A G39A C55U A70C],0.623
15,GUUCGGUUGGCGAAAUGGUGACGCGUCUCCCUCCAAAGGGGAAGACUGCGGGUUCGAGUCCCGUACGGAACG [C5G U13A A20G U35A A40G],≤ 0.5
16,GUUCGGUAGGCGUAAUGGUAACGCGUCUCCCUCCUAAGGAGAAGACUGCGGCAUCGAGUCCCGUACGGAACG [C5G U8A G52C U53A],≤ 0.5
17,GUUCGGCUGGGGUAAUGGUAACGCGUCUCCGUCCUAAGGAGAAGACUGCGGGUUCGAGUCCCGUACGGAACG [C5G U7C C11G C31G],≤ 0.5
18,GUUCGGGUGGCGAAAUGGUAACGCGUCUCACUCCUAAGGAGACGACUGCGGGCUCGAGUCCCGUACGGAACG [C5G U7G U13A C30A A43C U53C],0.876
19,GUUCGGUUGGCGUAAUGGUAACGCGUCUCCCUCCUAAGGAGAAGACUGCGUGUUGGAGUCCCGUCCGGAACG [C5G G51U C55G A65C],≤ 0.5
